The values that follow come from article PMC2196149 (The Journal of Experimental Medicine, 1997).

Primed or numbered codes have the meaning given here. No end group written: not given here. *: point of attachment. IASA″ = iodo-4-azidosalicylic acid, on the N-terminus in place of PbCS S-252; Benzoyl(4-N3) = [N-]=[N+]=Nc1ccc(C(=O)*)cc1; IASA = iodo-4-azidosalicylic acid

In assay [1] the test system is seven IASA-YIPSAEK(ABA)I-specific CTL clones. Put plainly: 51Cr release cytolytic assay, P815 targets, seven CTL clones. It counts as cell-based, mice. Conditions: clones S1, S4, S14, S15, S17, S18, T1; 51Cr-labeled P815 targets; wt = 1 (Fig. 3 A).
Assay [2] has as its system TCR on CTL T1. Put plainly: TCR-ligand dissociation, clone T1. It is filed as binding, mice. Particulars: preliminary, unpublished results.
The test system of assay [3] is TCR on CTL S17. As to the kind of experiment: TCR-ligand dissociation, clone S17. It counts as binding, mice. Particulars: preliminary, unpublished results.
In assay [4] the test system is TCR on CTL S4. As to the kind of experiment: TCR-ligand dissociation, clone S4. It counts as binding, mice. Particulars: preliminary, unpublished results.
Assay [5] concerns S14 CTL. As to the kind of experiment: inhibition of recognition of photocross-linked IASA-YIPSAEK. It is filed as cell-based, mice. Particulars: P815 cells photocross-linked with suboptimal IASA-YIPSAEK(ABA)I (Fig. 5 B).
The subject of assay [6] is S15 CTL / A20 cells. As to the kind of experiment: 51Cr release cytolytic assay, A20 targets, clone S15. It counts as cell-based, mice. Particulars: 51Cr-labeled A20 cells, E/T 3:1, 8 h; representative experiment (Fig. 4 A). In a few lines:
(§1)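 Murine H-2Kd-restricted CTL clone specific for a photoreactive derivative of a Plasmodium berghei circumsporozoite 252–260 peptide. Targets are 51Cr-labeled A20 B lymphoma cells or their Fas-lacking variant, 2 × 10^3/well, in threefold dilutions of peptide derivative in DMEM + 5% FCS + 10 mM Hepes. CTL (6 × 10^3/well) added after 15 min; 8 h at 37°C. Supernatant 51Cr counted. Specific lysis = 100 × (experimental − spontaneous)/(total − spontaneous).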

The test system of assay [7] is S15 CTL. As to the kind of experiment: 51Cr release cytolytic assay, P815 targets, clone S15. It counts as cell-based, mice. Conditions: 51Cr-labeled P815 targets; partial recognition. A digest of the protocol:
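Cloned CTL are tested on 51Cr-labeled P815 mastocytoma targets (DMEM, 5% FCS, 10 mM Hepes), 2 × 10^3/well, with threefold dilutions of peptide derivative. CTL (6 × 10^3/well) added after 15 min; 4 h at 37°C. Supernatant 51Cr measured. Specific lysis = 100 × (experimental − spontaneous)/(total − spontaneous release).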

Assay [8] concerns S15 CTL / A20 Fas^− cells. Put plainly: 51Cr release cytolytic assay, A20 Fas^− targets, clone S15. It is filed as cell-based, mice. Particulars: 51Cr-labeled A20 Fas^− cells, E/T 3:1, 8 h; representative experiment (Fig. 4 B). In a few lines:
as §1

“P255A ({IASA}-YIASAEK(Benzoyl(4-N3))I; not fully specified)”: in assay [1], the “normalized relative antigenic activities over seven CTL clones” value (“normalized relative antigenic activities” below) was in the range of 0.1 to 6. Moreover, the “dissociation of ligand from TCR compared with wild-type ligand” value in assay [2] is reported as “faster”.

In the case of I254A ({IASA}-YAPSAEK(Benzoyl(4-N3))I), in assay [1], the “normalized relative antigenic activities” value fell in the range of 0.1 to 6.

As for “P255S ({IASA}-YISSAEK(Benzoyl(4-N3))I; not fully specified)”, the “dissociation of ligand from TCR compared with wild-type ligand” value in assay [3] is listed as “considerably slower”.

Take S256A ({IASA″}-YIPAAEK(Benzoyl(4-N3))I): the “normalized relative antigenic activities” value in assay [1] was in the range of 0.1 to 6. The “dissociation of ligand from TCR compared with wild-type ligand” value in assay [3] is reported as “faster”.

Turning to E258A ({IASA}-YIPSAAK(Benzoyl(4-N3))I), the “dissociation of ligand from TCR compared with wild-type ligand” value in assay [4] was “considerably slower”.

Consider “P255L ({IASA}-YILSAEK(Benzoyl(4-N3))I; not fully specified)”, for which the “concentration required for maximal inhibition relative to K259(BA), S14 CTL” value in assay [5] was around 10 fold.

IASA-YIPSAEK(ASA)I [K259(ASA)]: in assay [6], the “specific lysis at half-maximum, A20 cells, S15 CTL” value turned out to be 13%. In addition, in assay [1], the “normalized relative antigenic activities” value is recorded as “efficiently recognized by all clones, except by clone S15”. Also, the “plateau of specific lysis, S15 CTL” value in assay [7] is recorded as at most 30%. Also, the “concentration for half-maximal lysis of A20 Fas^− cells by S15 CTL” value in assay [8] is given as “not detectably lysed”.

With IASA-YIPSAEK(IASA)I, the “plateau of specific lysis, S15 CTL” value in assay [7] was “even lower plateau of lysis”.
